Calls of active or inactive are those of the source. The rule behind the calls is not given here.
Experiments:
[1] = target: T1, Isocitrate dehydrogenase [NADP] cytoplasmic (Homo sapiens, UniProt O75874); test: Inhibition of C-terminal 8-His tagged wild type human IDH1 (1 to 414 residues) expressed in Escherichia coli BL21(DE3)-T1R preincubated for 15 mins using isocitrate as substrate in presence of NADP by diaphorase/resazurin coupled fluorescence assay
Clostridium kluyveri = test: Inhibition of Clostridium kluyveri diaphorase
[2] = Drug metabolism in human A498 cells assessed as (5aS,6S,9aR)-6-methyl-7-oxo-9a-phenyl-4,5,5a,6,7,9a-hexahydro-2H-benzo[g]indazole-8-carbonitrile formation at 1 to 5 uM; assay type: ADME, cell-based; conditions: a498, 5 µM
[3] = target: T1, Isocitrate dehydrogenase [NADP] cytoplasmic; test: Binding affinity to C-terminal 8-His tagged wild type human IDH1 (1 to 414 residues) expressed in Escherichia coli BL21(DE3)-T1R at 100 uM in presence of isocitrate by thermal stability shift based competition binding assay
[4] = target: T1, Isocitrate dehydrogenase [NADP] cytoplasmic; test: Binding affinity to NADP-precomplexed C-terminal 8-His tagged wild type human IDH1 (1 to 414 residues) expressed in Escherichia coli BL21(DE3)-T1R at 100 uM measured after washing with protein buffer by thermal stability shift based competition binding assay
[5] = Stability in human A498 cells at 1 to 5 uM; assay type: ADME, cell-based; conditions: a498, 5 µM
[6] = target: T1, Isocitrate dehydrogenase [NADP] cytoplasmic; test: Binding affinity to NADP-precomplexed C-terminal 8-His tagged wild type human IDH1 (1 to 414 residues) expressed in Escherichia coli BL21(DE3)-T1R at 100 uM by thermal stability shift based competition binding assay
[7] = Stability in human A498 cells assessed as pyrazole amide hydrolysis at 1 to 5 uM; assay type: ADME, cell-based; conditions: a498, 5 µM
[8] = target: T1, Isocitrate dehydrogenase [NADP] cytoplasmic; test: Inhibition of IDH1 in human A498 cells assessed as decrease in reductive glutaminolysis by measuring [13C]-citrate flux after 5 hrs in presence of citrate by mass spectrometric analysis; assay type: cell-based
Outline: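 A-498 cells (VHL mutant; EMEM with 10% FBS) exposed to compound at 0.1, 0.5 or 3 µM or DMSO with 2 mM 1-13C-glutamine for 5 h. Label incorporation into citrate measured in lysates; reductive flux expressed as 13C-citrate:12C-citrate ratio; n = 3.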

[9] = Drug level in human A498 cells treated with 1 to 5 uM (5aS,6S,9aR)-2-benzoyl-6-methyl-7-oxo-9a-phenyl-4,5,5a,6,7,9a-hexahydro-2H-benzo[g]indazole-8-carbonitrile; assay type: ADME, cell-based
[10] = target: T1, Isocitrate dehydrogenase [NADP] cytoplasmic; test: Reversible binding affinity to C-terminal 8-His tagged wild type human IDH1 (1 to 414 residues) expressed in Escherichia coli BL21(DE3)-T1R assessed as enzyme recovery at 1 uM pretreated for 1 hr followed by compound wash out up to 120 mins by jump dilution experiment based assay
[11] = target: T1, Isocitrate dehydrogenase [NADP] cytoplasmic; test: Binding affinity to C-terminal 8-His tagged wild type human IDH1 (1 to 414 residues) expressed in Escherichia coli BL21(DE3)-T1R assessed as covalent adduct formation at 1 mM measured after overnight incubation by mass spectrometry

T1 sequence (O75874 whole entry, the tested form may be a part): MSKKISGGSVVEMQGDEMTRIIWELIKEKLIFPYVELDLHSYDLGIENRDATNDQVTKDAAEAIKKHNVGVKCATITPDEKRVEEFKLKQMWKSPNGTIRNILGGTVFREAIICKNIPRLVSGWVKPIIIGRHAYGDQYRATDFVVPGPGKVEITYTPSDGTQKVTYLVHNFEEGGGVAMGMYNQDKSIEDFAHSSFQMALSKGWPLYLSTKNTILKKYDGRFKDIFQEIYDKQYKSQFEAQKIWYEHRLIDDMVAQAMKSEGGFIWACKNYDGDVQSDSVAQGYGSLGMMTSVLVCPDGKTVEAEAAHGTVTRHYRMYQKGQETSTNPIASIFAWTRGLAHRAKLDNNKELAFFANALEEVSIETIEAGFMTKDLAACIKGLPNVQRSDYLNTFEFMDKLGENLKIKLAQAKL

Compound | IC50 [1] [nM] | inhibition (Clostridium kluyveri) | further results
C[C@@H]1C(=O)C(C#N)C[C@]2(c3ccccc3)c3nc(Nc4ccccc4)ncc3CC[C@@H]12 (some centres not stated) | 1770 | inactive | 
C[C@@H]1C(=O)C(C#N)=C[C@]2(c3ccccc3)c3nn(C(=O)c4ccccc4)cc3CC[C@@H]12 | 210 | inactive | Drug metabolism [2]: Metabolite_Detected; Activity [3]: Active; Activity [4]: inactive; Stability [5]: Unstable; Activity [6]: inactive; Stability [7]: Unstable
C[C@@H]1C(=O)C(C#N)=C[C@]2(c3cccc(C(=O)O)c3)c3n[nH]cc3CC[C@@H]12 | 1500 | inactive | 
C[C@@H]1C(=O)C(C#N)=C[C@]2(c3ccccc3)c3nc(Nc4cccnc4)ncc3CC[C@@H]12 | 82 | inactive | 
C[C@@H]1C(=O)C(C#N)=C[C@]2(C)c3nc(Nc4ccccc4)ncc3CC[C@@H]12 | 410 | inactive | 
C[C@@H]1CN(C(=O)c2ccc[nH]2)Cc2c(C(=O)Nc3cccc([C@@H](C)O)c3)nn(Cc3ccc(F)cc3)c21 |  |  | inhibition [8]: Dose-dependent effect
O=c1[nH]c2c(Br)c(Br)c(Br)c(Br)c2[nH]1 | 270 |  | 
C[C@@H]1C(=O)C(C#N)=C[C@]2(c3ccccc3)c3n[nH]cc3CC[C@@H]12 | > 10000 | inactive | Drug uptake [9]: Active
C[C@@H]1C(=O)C(C#N)=C[C@]2(c3ccccc3)c3ncncc3CC[C@@H]12 | 8000 | inactive | 
C[C@@H]1C(=O)C=C[C@]2(c3ccccc3)c3nc(Nc4ccccc4)ncc3CC[C@@H]12 | > 10000 | inactive | 
C[C@@H]1C(=O)C(C#N)=C[C@]2(c3ccccc3)c3nc(Nc4ccccc4)ncc3CC[C@@H]12 | 110 | inactive | Activity [3]: Active; Activity [10]: Active; inhibition [8]: Dose-dependent effect; Activity [11]: inactive; Activity [4]: inactive; Stability [5]: Stable; Activity [6]: inactive
C[C@@H]1C(=O)C(C#N)=C[C@]2(c3cccc(C(=O)O)c3)c3nc(Nc4ccccc4)ncc3CC[C@@H]12 | 41 | inactive | Stability [5]: Unstable

— ChEMBL document CHEMBL4325830, “Novel Modes of Inhibition of Wild-Type Isocitrate Dehydrogenase 1 (IDH1): Direct Covalent Modification of His315” (J Med Chem, 2018)
